Assay results gathered from unrelated publications.
Protocols differ between the studies behind these lines.
Target: D(2) dopamine receptor (DRD2, Homo sapiens, UniProt P14416)
Tested at: 10 µM

`CCn1c2ccccc2c2cc(CNCCCN3CCOCC3)ccc21` gave an inhibition of 21.9% (enzyme activity, inhibitor).
The inhibition of `O=C1c2ccccc2CCCN1CCCCN1CCN(c2ccccn2)CC1` is reported as 93% (ligand displacement, radioligand).
`CN(C)C(=O)Cn1cc(-c2nc(C3(c4ccc(-c5cnc(N)nc5)cc4)CC3)no2)cn1` has an inhibition of 16.1% (cell-free assay).
For `Cc1ccccc1N1CCN(CCCCN2C(=O)C3CCCN3C2=O)CC1` (centres unmarked), the inhibition was 42.3% (enzyme activity, inhibitor).
`O=C1N=C(N2CCCCN2)S/C1=C\c1ccc(F)cc1O` has an inhibition of under 10% (ligand displacement, radioligand).
The inhibition of `COc1ccc(S(N)(=O)=O)cc1C(=O)NCCCN1CCN(c2ccccc2C)CC1` is reported as 45.1% (enzyme activity, inhibitor).
`c1ccc(OC[C@@H]2CN(CCN3CCc4ccccc43)CCO2)cc1` gave an inhibition of 92.8% (ligand displacement, radioligand).
The inhibition of `O=C1C2CCCN2C(=O)N1CCCCN1CCN(c2ccccc2)CC1` (centres unmarked) is reported as 48.3% (enzyme activity, inhibitor).
`Cc1c(C(=O)O)cc(-c2ccc(C3CCNCC3)cc2)c2ccc(-c3ccc(C(F)(F)F)cc3)cc12` gave an inhibition of -14.4% (cell-free assay).
`O=c1oc2cc(OCC(O)CN3CCN(c4ccc(F)cc4)CC3)ccc2c2c1CCC2` (centres unmarked) has an inhibition of 40.8% (enzyme activity, inhibitor).
The inhibition of `Cc1ccc(-c2cnc([C@@]3(O)CC[C@H](C(=O)O)C(C)(C)C3)s2)cc1Nc1cccc(C(F)(F)F)n1` is reported as -5.34% (ligand displacement).
With `CCCNc1nc2ccccc2n1Cc1ccc(Cl)cc1` the inhibition was 1.09% (ligand displacement).
For `Cc1ncccc1OC[C@H]1CN(CCN2CCc3ccccc32)CCO1`, the inhibition was 26.5% (ligand displacement, radioligand).
`C[C@H](NC(=O)Nc1cc2[nH]ncc2c(CO)n1)c1ccccn1` has an inhibition of 17.7% (cell-free assay).
With `Clc1cccc(OC[C@H]2CN(CCN3CCc4ccccc43)CCO2)c1` the inhibition was 63.1% (ligand displacement, radioligand).
With `COc1cc(C(C)=O)ccc1OCC(O)CN1CCN(c2cc(Cl)ccc2C)CC1` (centres unmarked) the inhibition was 33% (enzyme activity, inhibitor).
The inhibition of `CCC(F)(F)c1cc(N2CCC(S(C)(=O)=O)CC2)nc2sc(C(N)=O)c(N)c12` is reported as 69.8% (ligand displacement).
`COc1cccc(OC[C@@H]2CN(CC(=O)N3CCc4ccccc43)CCO2)c1` gave an inhibition of 9.5% (ligand displacement, radioligand).
For `Cc1noc([C@H]2C[C@@H](c3ccc(C(F)(F)F)cc3)CN(C(=O)N3CCS(=O)(=O)C3)C2)n1`, the inhibition was -0.15% (ligand displacement).
The inhibition of `Cc1ccnc(C)c1OC[C@H]1CN(CCN2CCc3ccccc32)CCO1` is reported as 6.1% (ligand displacement, radioligand).
